Common to all, as to type: cell-based
One experiment has as its target T1, F789A mutant PLD1 (Homo sapiens, UniProt Q13393, F827A).
T1 sequence (Q13393 1-1036 isoform Q13393-2 F789A): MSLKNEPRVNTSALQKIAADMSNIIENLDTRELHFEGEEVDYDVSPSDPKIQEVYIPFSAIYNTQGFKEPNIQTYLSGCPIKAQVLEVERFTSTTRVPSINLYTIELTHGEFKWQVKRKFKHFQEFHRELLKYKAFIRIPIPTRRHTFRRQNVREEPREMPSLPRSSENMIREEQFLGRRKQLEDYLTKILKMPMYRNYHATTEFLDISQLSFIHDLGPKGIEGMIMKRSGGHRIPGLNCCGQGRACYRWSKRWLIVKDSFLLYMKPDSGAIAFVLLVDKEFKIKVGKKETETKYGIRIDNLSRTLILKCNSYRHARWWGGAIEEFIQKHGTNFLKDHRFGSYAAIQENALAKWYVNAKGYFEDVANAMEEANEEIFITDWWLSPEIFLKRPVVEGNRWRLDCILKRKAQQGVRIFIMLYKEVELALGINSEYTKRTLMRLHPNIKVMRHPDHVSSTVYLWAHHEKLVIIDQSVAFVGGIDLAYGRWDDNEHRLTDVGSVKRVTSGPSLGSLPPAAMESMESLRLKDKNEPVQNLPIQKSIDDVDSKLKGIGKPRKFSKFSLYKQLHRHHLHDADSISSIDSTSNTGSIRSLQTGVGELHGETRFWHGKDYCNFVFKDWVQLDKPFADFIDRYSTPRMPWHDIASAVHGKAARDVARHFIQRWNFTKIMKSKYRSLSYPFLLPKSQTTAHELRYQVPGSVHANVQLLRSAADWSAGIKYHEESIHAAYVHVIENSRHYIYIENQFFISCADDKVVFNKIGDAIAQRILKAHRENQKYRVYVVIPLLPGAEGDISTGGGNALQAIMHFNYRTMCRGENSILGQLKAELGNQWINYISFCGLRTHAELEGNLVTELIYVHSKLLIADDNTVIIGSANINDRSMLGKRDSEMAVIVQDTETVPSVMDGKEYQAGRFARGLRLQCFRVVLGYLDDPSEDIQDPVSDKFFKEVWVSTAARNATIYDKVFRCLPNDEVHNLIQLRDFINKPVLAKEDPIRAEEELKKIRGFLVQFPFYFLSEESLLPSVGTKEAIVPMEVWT
The experiment in a line: PLD activity assay in F789A mutant PLD1-transfected cells.

For the next experiment, the system named is A549 cells. Put plainly: WST-1 cell viability assay, A549. As to conditions: read-out: IC50 of viability; A549, WST-1, 48 h. In outline: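 Cells grown in DMEM or RPMI 1640 with 10% FBS and 1% penicillin/streptomycin at 37 °C, 5% CO2. Seeded at 5 × 10^3 cells/well and held 24 h at 37 °C, then exposed to test compound for 48 h. WST-1 absorbance was read at 450 nm, in triplicate. IC50 was taken as the concentration giving 50% growth inhibition versus control.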
(In general: Formazan colour is commonly taken as a measure of viable cells.)

In a further experiment the target is T2, F614A mutant PLD1 (Homo sapiens, UniProt Q13393, F652A).
T2 sequence (Q13393 1-1036 isoform Q13393-2 F614A): T1 sequence (Q13393 1-1036 isoform Q13393-2 F789A) with F614A, A789F
Put plainly: PLD activity assay in F614A mutant PLD1-transfected cells.

Residue numbers refer to the chain shown, from its start. “And” between values parts separate entries of the source, which are not always exact repeats. Equal entries are not always repeated.

As for “N-(3,5-Bis(trifluoromethyl)phenyl)-3-(1H-indol-3-yl)propanamide [3r]”, the PLD activity result on F789A mutant PLD1 and at F614A mutant PLD1 was “did not significantly inhibit” in each case. The IC50 in the experiment on A549 cells is 18 µM and 18.4 µM.

As a reminder, the IC50 is the concentration needed to halve the response being measured.

The values above are taken from publication PMC11913021 (Journal of Medicinal Chemistry, 2024).
